The text below walks through data of ChEMBL document CHEMBL1150418, “Discovery of potent furan piperazine sodium channel blockers for treatment of neuropathic pain” (Bioorg Med Chem, 2008).

Molecules are shown by their SMILES. Bounds are passed on as bounds.

One may read the Cmax as the maximum level reached in the sampled fluid or tissue. The clearance is a measure of how efficiently the substance is removed, as volume per time. The ED50 is the dose at which the effect has come halfway, by size or by number of responders. The inhibition is the change of the read-out against control, counted positive when it falls. One may read the IC50 as the midpoint of a concentration-inhibition curve. The Kp is tissue or fluid exposure divided by exposure in the circulation. By bioavailability is commonly meant dose-corrected exposure relative to a reference, in per cent.

Data set [1] is described as follows: Cmax in Sprague-Dawley rat at 10 mg/kg, po. Particulars: in vivo. The data set is classed as ADME, organism-based. Further details: dose 10 mg/kg, route oral. The procedure, abridged:
(§1)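 Rat pharmacokinetics after administration at 10 mg/kg in 10% DMSO/PEG400.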

A short description of data set [2]: Plasma clearance in Sprague-Dawley rat at 10 mg/kg. The data set is classed as ADME, organism-based. Further details: dose 10 mg/kg. An outline of the steps: as §1
Data set [3] relates to Rattus norvegicus. As to the kind of experiment: Analgesic activity in po dosed Sprague-Dawley rat by rotarod test. The class given is functional. The procedure, abridged:
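Accelerating rotorod: after 30-min acclimation, rats placed on 9-cm rod ramping 0–20 rpm over 60 s; latency to fall recorded, maximum 60 s; three training sessions per rat. Groups of at least six rats; mean ± SEM.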
For orientation: In the rotarod test animals must keep their balance on a rotating rod.

For data set [4], the system named is Rattus norvegicus. As to the kind of experiment: Effect on locomotor activity in Sprague-Dawley rat at 230 umol/kg. The class given is functional. The procedure, abridged: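 Open-field locomotor activity recorded with photobeam activity monitors during the light cycle; groups of at least six rats, mean ± SEM.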
Data set [5] deals with T1, Sodium channel protein type 10 subunit alpha (Homo sapiens, UniProt Q9Y5Y9). As to the kind of experiment: Inhibition of human recombinant Nav1.8 channel expressed in HEK293 cells at 0.1 uM by whole cell voltage clamp technique. The class given is cell-based. An outline of the steps: (§2)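 HEK293 cells stably expressing recombinant human sodium channels, grown in high-glucose DMEM, 10% FBS, 2 mM sodium pyruvate, G418. Whole-cell voltage clamp; pipettes 0.8–2.5 MΩ; internal (mM) 135 CsF, 10 CsCl, 5 EGTA, 5 NaCl, 10 HEPES, pH 7.3 with CsOH. Holding pre-pulse set at midpoint of steady-state inactivation for each subtype.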
Target sequence in this assay (Q9Y5Y9 whole entry, looked up): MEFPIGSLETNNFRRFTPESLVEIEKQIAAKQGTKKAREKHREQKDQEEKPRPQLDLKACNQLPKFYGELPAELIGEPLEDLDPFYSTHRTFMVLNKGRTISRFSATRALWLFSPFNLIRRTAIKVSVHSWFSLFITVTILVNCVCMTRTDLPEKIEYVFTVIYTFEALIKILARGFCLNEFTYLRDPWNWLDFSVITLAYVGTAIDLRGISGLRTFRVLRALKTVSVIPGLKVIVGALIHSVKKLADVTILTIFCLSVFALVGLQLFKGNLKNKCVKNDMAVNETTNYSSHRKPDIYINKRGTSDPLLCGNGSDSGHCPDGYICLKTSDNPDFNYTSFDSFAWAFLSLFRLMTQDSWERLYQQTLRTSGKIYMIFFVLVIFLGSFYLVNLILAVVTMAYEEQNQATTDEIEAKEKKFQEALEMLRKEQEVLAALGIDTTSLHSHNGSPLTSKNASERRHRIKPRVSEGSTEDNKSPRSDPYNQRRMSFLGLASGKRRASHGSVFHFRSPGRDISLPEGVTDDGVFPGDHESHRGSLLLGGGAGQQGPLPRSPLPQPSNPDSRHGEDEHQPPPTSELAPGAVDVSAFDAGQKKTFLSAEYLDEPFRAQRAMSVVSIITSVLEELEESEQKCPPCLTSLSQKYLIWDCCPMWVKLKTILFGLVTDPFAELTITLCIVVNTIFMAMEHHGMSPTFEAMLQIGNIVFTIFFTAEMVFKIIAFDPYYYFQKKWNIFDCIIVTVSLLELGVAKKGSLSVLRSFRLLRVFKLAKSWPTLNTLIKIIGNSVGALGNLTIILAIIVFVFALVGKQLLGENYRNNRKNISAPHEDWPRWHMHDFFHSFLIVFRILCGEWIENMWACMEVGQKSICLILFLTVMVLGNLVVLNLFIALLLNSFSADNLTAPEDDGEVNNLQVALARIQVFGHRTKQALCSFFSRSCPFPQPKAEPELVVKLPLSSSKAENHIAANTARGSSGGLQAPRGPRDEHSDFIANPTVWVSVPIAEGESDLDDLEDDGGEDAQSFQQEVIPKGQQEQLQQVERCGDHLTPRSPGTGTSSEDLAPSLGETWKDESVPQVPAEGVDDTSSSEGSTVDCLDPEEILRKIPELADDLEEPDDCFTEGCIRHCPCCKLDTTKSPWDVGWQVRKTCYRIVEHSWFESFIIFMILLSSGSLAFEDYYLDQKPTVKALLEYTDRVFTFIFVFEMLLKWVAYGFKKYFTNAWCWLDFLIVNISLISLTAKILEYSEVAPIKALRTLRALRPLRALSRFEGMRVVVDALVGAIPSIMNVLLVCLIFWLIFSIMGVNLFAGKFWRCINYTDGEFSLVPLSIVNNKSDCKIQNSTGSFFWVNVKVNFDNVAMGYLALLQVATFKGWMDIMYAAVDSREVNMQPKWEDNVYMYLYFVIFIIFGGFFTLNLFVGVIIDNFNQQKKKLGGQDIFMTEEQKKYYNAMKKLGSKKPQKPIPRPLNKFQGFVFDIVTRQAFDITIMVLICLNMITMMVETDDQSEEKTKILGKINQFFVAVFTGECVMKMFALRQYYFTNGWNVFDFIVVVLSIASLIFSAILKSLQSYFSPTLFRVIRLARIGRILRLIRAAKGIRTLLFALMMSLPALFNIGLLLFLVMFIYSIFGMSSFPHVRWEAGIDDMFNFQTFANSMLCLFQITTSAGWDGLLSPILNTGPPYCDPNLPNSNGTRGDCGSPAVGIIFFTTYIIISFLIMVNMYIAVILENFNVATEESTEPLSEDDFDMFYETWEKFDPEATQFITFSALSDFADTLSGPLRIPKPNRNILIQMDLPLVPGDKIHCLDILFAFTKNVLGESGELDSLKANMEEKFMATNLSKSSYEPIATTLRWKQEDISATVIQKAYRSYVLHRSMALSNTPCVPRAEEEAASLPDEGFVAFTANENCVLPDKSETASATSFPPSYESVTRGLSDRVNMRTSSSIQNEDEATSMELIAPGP

Data set [6] deals with Rattus norvegicus. Briefly: Analgesic activity in po dosed Sprague-Dawley rat assessed as attenuation of mechanical allodynia in chung model of neuropathic pain. The class given is functional.
Data set [7] concerns the target T1, Sodium channel protein type 10 subunit alpha. Briefly: Inhibition of human recombinant Nav1.8 channel expressed in HEK293 cells by whole cell voltage clamp technique. The data set is classed as cell-based. An outline of the steps: as §2
Target sequence in this assay (Q9Y5Y9 whole entry): as the sequence (Q9Y5Y9 whole entry, looked up) above
Data set [8] is described as follows: Volume of distribution at steady state in Sprague-Dawley rat at 10 mg/kg. The data set is classed as ADME, organism-based. The arrangement: dose 10 mg/kg. Particulars: in vivo, read-out: Vdss. The procedure, abridged: as §1
In data set [9] the test system is Rattus norvegicus. Briefly: Analgesic activity in po dosed Sprague-Dawley rat by edge test. The class given is functional. An outline of the steps: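 Balance test: rats placed on 0.5-cm-thick edges of a 40 × 40 × 36 cm plexiglass box, must pull up onto the edge and avoid falling; cut-off 2 min. Groups of at least six rats.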
Data set [10] deals with Sodium channel protein type 5 subunit alpha (Homo sapiens, UniProt Q14524). Briefly: Inhibition of human recombinant Nav1.5 channel expressed in HEK293 cells by whole cell voltage clamp technique. The data set is classed as cell-based. The procedure, abridged: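 HEK293 cells stably expressing recombinant human sodium channels, grown in high-glucose DMEM, 10% FBS, 2 mM sodium pyruvate, G418. Holding pre-pulse set at midpoint of steady-state inactivation for each subtype.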

Data set [11] deals with Rattus norvegicus. As to the kind of experiment: Cardiovascular effect in iv dosed Sprague-Dawley rat assessed as decrease in heart rate. The data set is classed as functional. The arrangement: scale not given: the % may be the effect or the level left. An outline of the steps:
(§3)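 Anesthetized rats: after a 30-min control period, blocker or vehicle (PEG-400) infused intravenously as five successive 30-min infusions at 1×, 3×, 10×, 30× and 100× of calculated therapeutic dose; blood sample and hematocrit taken after infusion; mean arterial pressure and heart rate monitored.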

For data set [12], the target named is Sodium channel protein type 10 subunit alpha (Rattus norvegicus) (UniProt Q62968). Briefly: Blockade of Nav1.8 channel in rat dorsal root ganglion neurons assessed as inhibition of TTX-R current at 0.03 uM by whole cell patch clamp technique. The class given is tissue-based. The procedure, abridged:
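Dissociated rat DRG neurons; TTx-r currents recorded by whole-cell voltage clamp. Holding pre-pulse was set at the steady-state inactivation midpoint (V1/2 = −40 mV), giving an inactivated-state protocol. Pipette solution (mM): CsF 135, NaCl 5, CsCl 10, EGTA 5, HEPES 10, pH 7.2. Bath solution (mM): NaCl 22, choline Cl 110, CaCl2 1.8, MgCl2 0.8, HEPES 10, glucose 5, pH 7.4. Percent inhibition is the mean of 2–6 determinations ± SEM.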
On the technique in general: In patch-clamp work, channel activity is measured electrically.

In data set [13] the test system is Rattus norvegicus. Briefly: Cardiovascular effect in iv dosed Sprague-Dawley rat assessed as decrease in mean arterial blood pressure. The class given is functional, Artery. Further details: scale not given: the % may be the effect or the level left. The procedure, abridged: as §3
Data set [14] concerns the target T1, Sodium channel protein type 10 subunit alpha. Briefly: Inhibition of human recombinant Nav1.8 channel expressed in HEK293 cells at 0.03 uM by whole cell voltage clamp technique. The class given is cell-based. An outline of the steps: as §2
Target sequence in this assay (Q9Y5Y9 whole entry, looked up): as above
Data set [15] addresses Sodium channel protein type 10 subunit alpha (Rattus norvegicus) (UniProt Q62968). As to the kind of experiment: Blockade of Nav1.8 channel in rat dorsal root ganglion neurons assessed as inhibition of TTX-R current at 0.1 uM by whole cell patch clamp technique. The class given is tissue-based. The procedure, abridged: (§4)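 Whole-cell voltage clamp of TTX-resistant currents in dissociated rat DRG neurons. Pipette (mM): CsF 135, NaCl 5, CsCl 10, EGTA 5, HEPES 10, pH 7.2. Bath (mM): NaCl 22, choline Cl 110, CaCl2 1.8, MgCl2 0.8, HEPES 10, glucose 5, pH 7.4. Inactivated-state protocol with pre-pulse at V1/2 (−40 mV). Mean ± SEM of two to six determinations.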

Data set [16] addresses Sodium channel protein type 10 subunit alpha (Rattus norvegicus, UniProt Q62968). Briefly: Blockade of Nav1.8 channel in rat dorsal root ganglion neurons assessed as inhibition of TTX-R current by whole cell patch clamp technique. The data set is classed as tissue-based. The procedure, abridged: as §4
A short description of data set [17]: Ratio of drug level in brain to plasma in Sprague-Dawley rat. The class given is ADME. Particulars: Sprague-Dawley, brain and plasma.
Data set [18] in a line: Oral bioavailability in Sprague-Dawley rat at 10 mg/kg. The data set is classed as ADME, organism-based. The note with it: in vivo. An outline of the steps: as §1

Sodium channel protein type 10 subunit alpha (Rattus norvegicus), sequence (Q62968 whole entry, looked up): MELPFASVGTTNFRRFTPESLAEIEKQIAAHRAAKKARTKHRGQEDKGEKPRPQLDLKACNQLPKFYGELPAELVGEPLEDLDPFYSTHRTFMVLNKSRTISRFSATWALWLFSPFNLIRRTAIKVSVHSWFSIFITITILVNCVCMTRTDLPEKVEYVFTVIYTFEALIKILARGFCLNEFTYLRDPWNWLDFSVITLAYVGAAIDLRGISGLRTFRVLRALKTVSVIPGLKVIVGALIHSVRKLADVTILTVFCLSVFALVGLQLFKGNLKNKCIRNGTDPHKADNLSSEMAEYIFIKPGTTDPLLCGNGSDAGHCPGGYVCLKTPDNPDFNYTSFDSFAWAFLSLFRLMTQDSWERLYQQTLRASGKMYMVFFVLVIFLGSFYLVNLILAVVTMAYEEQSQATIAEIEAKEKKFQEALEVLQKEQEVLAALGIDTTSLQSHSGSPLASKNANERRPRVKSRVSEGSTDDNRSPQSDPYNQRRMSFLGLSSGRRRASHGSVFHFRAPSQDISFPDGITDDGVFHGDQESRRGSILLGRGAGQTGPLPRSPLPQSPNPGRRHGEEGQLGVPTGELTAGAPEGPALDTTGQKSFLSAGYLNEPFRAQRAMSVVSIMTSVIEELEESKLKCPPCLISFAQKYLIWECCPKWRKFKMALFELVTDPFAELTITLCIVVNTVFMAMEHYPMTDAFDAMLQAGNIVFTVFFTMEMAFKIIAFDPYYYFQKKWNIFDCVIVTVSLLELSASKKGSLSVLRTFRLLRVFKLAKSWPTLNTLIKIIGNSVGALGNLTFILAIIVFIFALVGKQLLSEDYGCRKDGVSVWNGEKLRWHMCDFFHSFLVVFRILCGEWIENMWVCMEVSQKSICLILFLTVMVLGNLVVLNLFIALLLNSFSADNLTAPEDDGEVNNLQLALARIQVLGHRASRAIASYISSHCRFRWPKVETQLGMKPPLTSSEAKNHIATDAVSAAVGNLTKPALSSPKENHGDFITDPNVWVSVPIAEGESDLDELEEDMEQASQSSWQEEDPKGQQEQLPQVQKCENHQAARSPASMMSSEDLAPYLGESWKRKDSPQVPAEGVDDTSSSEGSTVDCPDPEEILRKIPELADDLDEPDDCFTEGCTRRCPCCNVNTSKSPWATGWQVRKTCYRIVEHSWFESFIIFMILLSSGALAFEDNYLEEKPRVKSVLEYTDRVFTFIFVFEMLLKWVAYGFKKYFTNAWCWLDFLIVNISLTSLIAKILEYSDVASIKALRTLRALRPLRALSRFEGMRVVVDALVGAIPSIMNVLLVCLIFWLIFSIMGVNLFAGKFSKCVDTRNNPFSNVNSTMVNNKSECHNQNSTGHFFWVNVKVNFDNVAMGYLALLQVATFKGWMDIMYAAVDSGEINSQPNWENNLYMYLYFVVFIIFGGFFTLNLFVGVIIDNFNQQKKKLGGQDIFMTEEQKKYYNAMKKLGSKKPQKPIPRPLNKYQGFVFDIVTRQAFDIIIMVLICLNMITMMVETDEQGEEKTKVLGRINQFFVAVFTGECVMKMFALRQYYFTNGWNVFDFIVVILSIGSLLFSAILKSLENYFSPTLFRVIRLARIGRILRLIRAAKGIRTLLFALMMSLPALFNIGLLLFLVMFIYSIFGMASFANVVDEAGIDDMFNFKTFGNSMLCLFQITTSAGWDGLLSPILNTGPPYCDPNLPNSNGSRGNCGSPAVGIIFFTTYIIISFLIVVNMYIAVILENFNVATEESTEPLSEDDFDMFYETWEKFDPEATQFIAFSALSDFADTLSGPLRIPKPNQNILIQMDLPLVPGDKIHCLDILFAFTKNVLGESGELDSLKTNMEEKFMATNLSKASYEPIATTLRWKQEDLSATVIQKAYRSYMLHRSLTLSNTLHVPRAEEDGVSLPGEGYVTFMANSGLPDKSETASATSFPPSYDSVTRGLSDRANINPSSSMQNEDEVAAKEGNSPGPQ
Sodium channel protein type 10 subunit alpha (Rattus norvegicus, UniProt Q62968), sequence (Q62968 whole entry): as the sequence (Q62968 whole entry, looked up) above

In data set [1], `CC(C)(C)c1ccc(-c2ccc(C(=O)N3CCN(C4CCCCC4)CC3)o2)cc1` had a Cmax of 570 ng/mL. The molecule further gave a clearance in data set [2] of 127 mL/min/kg. The figures for the ED50 in the data set on Rattus norvegicus [3], in the data set with Rattus norvegicus [6] and with Rattus norvegicus [9] were greater than 300 µmol/kg, 4.7 µmol/kg and greater than 300 µmol/kg, respectively. Moreover, the Activity in the data set on Rattus norvegicus [4] is reported as 38%; with Rattus norvegicus [11], 27%; in the data set on Rattus norvegicus [13], 11%. The inhibition in data set [5] was determined as 81%; in data set [12], 20%; in data set [14], 57%; in data set [15] it was 58%. In addition, the IC50 turned out to be 30 nM in [7], 100 nM in [10] and 90 nM in data set [16]. In addition, the Vd in [8] was found to be 13.4 L/kg. The partition ratio (Kp) in data set [17] amounted to 8. The same molecule displayed a bioavailability in [18] of 7%.
